In the library only some 1.4% were active in any assay of this set; here they are far more common.
EBNA-1 inhibitor: blocks EBNA-1 binding to DNA | EBNA-1 DNA binding, fluorescence polarization | inhibition, % at 14.8 µM | 300,000 tested, 0.34% active | AID 1950; in the data active = inhibition above about 28%
HCV NS3 hel inh: inhibitors of Hepatitis C virus NS3 helicase. NS3 helicase DNA unwinding, Cy5 molecular beacon fluorescence. inhibition, % at 10.9 µM. 290,000 tested, 0.56% active;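 active = inhibition above the mean of all tested compounds plus 3 SD, set per campaign, cut at about 35% in these data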
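Material: hepatitis C virus NS3 helicase domain fragment enzyme; measured by: Cy5 fluorescence, 0 and 60 min reads; control set: DMSO and thioflavine S; incubation: 60 min unwinding reaction at 25 °C after ATP addition; read-out basis: % inhibition from 60/0 min fluorescence ratio, DMSO 0%, thioflavine S 100%; repeats: singlicate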
ZTA DNA inh: ZTA (EBV) inhibition in EBNA-1 counter-screen; P03206; inhibition, % at 11 µM; 320,000 tested, 0.15% active; ZTA-DNA binding, fluorescence polarization; in the data active = inhibition above about 33%
Target sequence (P03206 whole entry, looked up): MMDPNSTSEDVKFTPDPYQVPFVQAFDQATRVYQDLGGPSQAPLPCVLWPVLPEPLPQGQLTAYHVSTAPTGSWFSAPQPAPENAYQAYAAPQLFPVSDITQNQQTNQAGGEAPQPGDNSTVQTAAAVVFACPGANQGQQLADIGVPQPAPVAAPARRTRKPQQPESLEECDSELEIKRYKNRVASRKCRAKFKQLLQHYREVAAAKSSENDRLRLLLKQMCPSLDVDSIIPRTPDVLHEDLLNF
CTSL1 counter: counter-screen for PFM18AAP inhibitors: inhibitors of F. hepatica cathepsin L1; recombinant F. hepatica cathepsin L1, Z-Leu-Arg-MCA fluorescence; inhibition, % at 5.96 µM; 300,000 tested, 0.49% active; AID 1906;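 active = inhibition above the mean of all tested compounds plus 3 SD, set per screening campaign, cut at about 17% in these data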
NS3 helicase cf: confirmation of Hepatitis C virus NS3 helicase inhibitors. inhibition, % at 10.9 µM. NS3 helicase DNA unwinding, Cy5 molecular beacon fluorescence. 1,600 tested, 31% active. shares compounds with HCV NS3 hel inh;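 active = inhibition above the mean of all tested compounds plus 3 SD, cutoff set per campaign, cut at about 36% in these data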
DNA FID counter: counter-screen for HCV NS3 helicase inhibitors: DNA intercalator displacement | AID 1945 | shares compounds with HCV NS3 hel inh | inhibition, % at 7.9 µM | DNA fluorescent intercalator displacement, fluorescence | 1,600 tested, 4% active; in the data active = inhibition above about 37%;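 also: higher means more displacement of ethidium bromide from the DNA hairpin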
FID counter DR: displaces fluorescent intercalator from DNA, HCV helicase counter-screen; 120 tested, under 10 active; fluorescent intercalator displacement from DNA, fluorescence; shares compounds with HCV NS3 hel inh; IC50, µM; AID 2172; call rule not given here
Each line names hits and unclear results; the compound was inactive in the other large screens (follow-up assays come after a bar, where shown).

CN(C)C(CNc1ncnc2sccc12)c1cccs1 (centres undefined)	HCV NS3 hel inh 73.8 | NS3 helicase cf inactive | DNA FID counter inactive
O=C(O)COCC(=O)Nc1cc(C(F)(F)F)cc(C(F)(F)F)c1	none
O=C(N/N=C/C=C/c1ccco1)/C(=C/c1ccccc1)NC(=O)c1ccccc1	HCV NS3 hel inh 36 | NS3 helicase cf 54 | DNA FID counter inactive
Cc1ccc(C(=O)N/N=C/c2ccc(-c3ccc(Br)cc3[N+](=O)[O-])o2)o1	HCV NS3 hel inh 48.1 | NS3 helicase cf inactive | DNA FID counter inactive
O=C1c2ccccc2C(=O)N1Cc1nc2ccccc2c(=O)n1CCCn1ccnc1	none (no result: EBNA-1 inhibitor, ZTA DNA inh, CTSL1 counter)
CC(CC(=O)O)CC(=O)Nc1cc(C(F)(F)F)cc(C(F)(F)F)c1 (centres undefined)	HCV NS3 hel inh 45 | NS3 helicase cf inactive | DNA FID counter inactive
O=[N+]([O-])c1cc([N+](=O)[O-])c2cc3ccccc3nc2c1	HCV NS3 hel inh 36 | NS3 helicase cf inactive | DNA FID counter inactive
Nn1c(-c2ccc(F)cc2)nc2ccccc2c1=O	none
COc1ccccc1OCCn1cc(/C=N/NC(=O)c2ccncc2)c2ccccc21	none
Clc1cccc(Cl)c1C1Nc2cccc3cccc(c23)N1	HCV NS3 hel inh 75 | NS3 helicase cf inactive | DNA FID counter inactive
CC(=O)C1=C(O)C(=O)N(c2cc(C(C)(C)C)on2)C1c1ccc(Br)cc1 (centres undefined)	HCV NS3 hel inh 37.9 | NS3 helicase cf 68.2 | DNA FID counter inactive
Cc1ccc(-n2nc3c(c2NC(=O)c2c(F)cccc2Cl)CS(=O)(=O)C3)cc1C	none
COc1ccc(NC(=O)CN2C(=O)NC3(CCCC3)C2=O)cc1Cl	none
CC1(C)CC(=O)C(C(c2ccc(F)cc2)C2C(=O)CC(C)(C)CC2=O)C(=O)C1	none
Nc1c(C(=O)Nc2ccccc2)sc2nc3c(c(-c4ccco4)c12)CCC3	HCV NS3 hel inh 41.2 | NS3 helicase cf inactive | DNA FID counter inactive
CN(C)c1ccc(O)c2c1CC1CC3[C@@H](N(C)C)C(=O)C(C(N)=O)=C(O)[C@]3(O)C(=O)C1=C2O (some centres undefined)	HCV NS3 hel inh 39 | NS3 helicase cf 36 | DNA FID counter inactive | FID counter DR inactive
COc1ccc(OC)c2sc(NC(=O)c3ccc(S(=O)(=O)N(C)C)cc3)nc12	HCV NS3 hel inh 40.8 | NS3 helicase cf inactive | DNA FID counter inactive
CCCOc1ccc(Cl)cc1/C=C1/C(=O)ON=C1C	none
N#CC1=C(S)N(c2ccccc2)C(c2ccc(-c3ccccc3Cl)o2)NC1=O (centres undefined)	HCV NS3 hel inh 42.2 | NS3 helicase cf 51.1 | DNA FID counter inactive
CCOC(=O)N1CCN(C2CC(=O)N(c3ccc(F)cc3)C2=O)CC1 (centres undefined)	none
COc1ccc(OCC(=O)Nc2ccccc2N2CCN(C)CC2)cc1	none
Nc1cc([N+](=O)[O-])ccc1O	HCV NS3 hel inh 44 | NS3 helicase cf inactive | DNA FID counter inactive
Cc1ccc(C(=O)N/N=C\c2ccc(Br)o2)o1	none
COCCCC/C(=N\OCCN)c1ccc(C(F)(F)F)cc1	none
CCNc1ccc(C(=O)OCC(=O)NC(C)c2ccccc2)cc1[N+](=O)[O-] (centres undefined)	none
COc1ccccc1CC(=O)Nc1ccc(-c2nnc(-c3ccco3)o2)cc1	none
CC(C)CC(=O)N1CCN(Cc2ccccc2[N+](=O)[O-])CC1	none
CCC(NC(=O)CCc1ccccc1)c1ccccc1 (centres undefined)	none
CCOC(=O)c1c(CC(C)C)csc1NC(=O)c1ccccc1C(=O)O	HCV NS3 hel inh 50 | NS3 helicase cf 71 | DNA FID counter inactive
COc1ccc(N=C2SC(CC(=O)Nc3ccccc3OC)C(=O)N2Cc2ccco2)cc1 (centres undefined)	HCV NS3 hel inh 40.9 | NS3 helicase cf inactive | DNA FID counter inactive
Clc1cccc(Cl)c1CO/N=C/c1c(-c2ccccc2)nc2n1CCS2	none
CCOc1ccc(NC(=O)N(C2CCCCC2)C(C)c2ccncc2)cc1 (centres undefined)	none

Assay outcomes (PubChem)
